Source: PubChem (several laboratories)
Tn6 DDE FP: DD(E)-Tn6 binding inhibition, primary FP screen; P02675; Fibrin DD(E) TRITC-Tn6 fluorescence polarization displacement; inhibition, % at 8.3 µM; 0.21% of 370,000 active; AID 720509;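 active = inhibition above a per-campaign cutoff: mean of compounds within control limits plus 3 SD, cut at about 15% in these data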;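 note: 0% = median of all compound wells on the plate and 100% = blocking peptide control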
Target sequence (P02675 whole entry, looked up): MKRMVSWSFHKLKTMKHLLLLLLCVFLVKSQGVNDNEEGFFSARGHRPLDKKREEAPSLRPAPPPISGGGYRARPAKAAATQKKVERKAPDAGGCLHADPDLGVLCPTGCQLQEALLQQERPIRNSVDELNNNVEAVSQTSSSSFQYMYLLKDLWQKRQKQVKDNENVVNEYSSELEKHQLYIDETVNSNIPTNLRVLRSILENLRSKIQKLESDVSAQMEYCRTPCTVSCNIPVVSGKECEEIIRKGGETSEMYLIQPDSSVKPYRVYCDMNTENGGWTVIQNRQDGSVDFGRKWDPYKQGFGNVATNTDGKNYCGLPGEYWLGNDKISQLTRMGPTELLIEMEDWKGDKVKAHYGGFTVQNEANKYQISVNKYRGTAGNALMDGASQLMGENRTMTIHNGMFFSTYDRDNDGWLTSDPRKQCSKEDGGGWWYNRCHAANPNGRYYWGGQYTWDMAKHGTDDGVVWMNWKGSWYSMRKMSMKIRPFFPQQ
CRFR2-BP ag: CRF-BP/CRF-R2 complex agonism | HEK293 CRF-R2/CRF-BP, calcium dye fluorescence (FLIPR); percent of saturating CRF peptide response | activation, % at 13.2 µM | 0.46% of 350,000 active;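 active = activation of at least 50%, plus an integration ratio under a set limit after plate pattern correction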;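 note: plate controls were neutral control wells without compound for no effect and CRF at EC100 for full effect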
CRFBP-R2 block: CRF-BP/CRF-R2 complex antagonism | inhibition, % at 11.8 µM | AID 588475 | 0.59% of 350,000 active | HEK293 CRF-R2/CRF-BP, CRF-induced calcium fluorescence;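 active = inhibition of the ligand-induced calcium signal above about 50% at the single tested concentration, limit read from the data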
Tn7 DDE FP: disrupts Tn7 cyclic peptide binding to fibrin D-Dimer-E complex; P02675; FP displacement of FITC-Tn7 peptide from fibrin DD(E); 0% = median of compound wells per plate; inhibition, % at 8.3 µM; 0.13% of 370,000 active; AID 720508;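 active = inhibition above the mean of compounds falling within the control limits plus 3 SD of them, cut at about 14% in these data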;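 note: 0% = plate median of compound wells and 100% = 10 µM Aha-Tn7 peptide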
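Assay system: Human fibrin DD(E) protein | Medium: Tris buffer with calcium and detergent, pH 7.8 | Reagent: 0.1 µM fluorescent Tn7 | Compound dosing: Single point at 8.3 µM | Times: 10 min preincubation, 3 h with tracer, room temperature | Detection: Fluorescence polarization of the labelled Tn7 tracer | Controls: Aha-Tn7 high control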
DDE Tn6 FP ctr: counter-screen hit for Tn6 peptide-fibrin DD(E) binding disruption | shares compounds with Tn6 DDE FP | TRITC-Tn6 fluorescence polarization displacement; 0% = median of compound wells, not DMSO | inhibition, % at 8.3 µM | 2% of 680 active;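 active = inhibition above the mean of test compounds lying between the control limits plus 3 SD of those, cut at about 14% in these data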;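 note: 0% = median of compound wells and 100% = wells with Aha-Tn7 blocking peptide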
Tn6 DDE conf: DD(E)-Tn6 binding inhibition, FP confirmation. inhibition, % at 8.3 µM. 10% of 680 active. AID 720631. shares compounds with Tn6 DDE FP. FP displacement of TRITC-Tn6 peptide from DD(E); 0% = per-plate median of test wells;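 active = inhibition above the mean of compounds lying within the control limits plus 3 SD, cut at about 16% in these data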;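 note: 100% = high control wells holding a competing inhibitor peptide at 10 µM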
The depositor's hits bear a star; / = no result given. An excerpt weighted towards active compounds, which were near 1.3% of everything screened.

SMILES	Tn6 DDE FP	CRFR2-BP ag	CRFBP-R2 block	Tn7 DDE FP	DDE Tn6 FP ctr	Tn6 DDE conf
O=C(Nc1ccncc1)c1cc(C2CCCCN2C(=O)CCc2ccccc2)on1 (stereo not given)	15.3*	/	/	-3.3	4.1	-1.0
O=C(Cc1ccccc1F)N1CCC(n2nnc3ncccc32)CC1	5.3	/	/	10.7	/	/
Cc1nnc2sc(-c3cccc4ccccc34)nn12	16.7*	-0.6	15.9	-1.4	-7.0	-10.4
O=C(NC1CCCCN(Cc2ccc(Cl)cc2)C1=O)c1c(F)cccc1F (stereo not given)	-3.2	/	/	-3.1	/	/
O=S(=O)(Nc1ccc(Cl)cc1NS(=O)(=O)c1ccccc1)c1ccccc1	18.9*	36.0	40.8	9.1	3.7	1.2
Cc1ccccc1NS(=O)(=O)c1ccc(F)cc1	-10.0	2.8	3.0	-3.5	/	/
COc1ccc(C(=O)NC(=S)NNC(=O)c2c(-c3ccccc3)noc2C)cc1OC	10.7	32.7	0.9	7.2	/	/
C[C@@H]1CC[C@]2(C(=O)O[C@@H]3O[C@H](CO)[C@@H](O)[C@H](O)[C@H]3O)CC[C@]3(C)C(=CCC4[C@@]5(C)CC[C@H](O[C@@H]6OC[C@H](O)[C@H](O[C@@H]7O[C@H](CO)[C@@H](O)[C@H](O)[C@H]7O)[C@H]6O)C(C)(C)C5CC[C@]43C)C2[C@]1(C)O (stereo not given in full)	3.1	-0.8	25.6	-6.7	/	/
CCCNC(=O)Nc1ccsc1C(=O)OC	15.3*	2.1	-6.3	4.7	3.6	1.8
C#CCNC(=O)C[C@@H]1C(=O)N(Cc2ccc(OC)cc2)C2=CCN(C(=O)OC(C)(C)C)C[C@]21C(=O)OCC	3.1	/	/	-4.5	/	/
CC(C)c1ccc(N2C(=O)/C(=C/N(C)C)SC2=S)cc1	42.9*	38.2	-59.2	4.9	-7.0	3.7
Cc1cccc(CCNC(=O)c2ccc3c(c2)ncn3C2CCCCC2)c1	-10.4	/	/	8.7	/	/
Fc1ccccc1-c1n[nH]c(=S)n1N=Cc1cccc(OCc2ccccc2)c1	9.5	/	/	2.0	/	/
COC(=O)C1CN(Cc2ccc(C)cc2)CCS(=O)(=O)N1Cc1cn(Cc2ccc(C)cc2)nn1 (stereo not given)	-3.4	/	/	-1.0	/	/
COc1nc(-c2ccccc2Cl)ccc1C#N	17.8*	1.2	29.1	5.9	10.1	7.5
CC1=CC(C)(C)N(C(=O)CSc2ncn[nH]2)c2ccccc21	1.2	4.1	-18.9	5.2	/	/
CCOC(=O)Nc1ccc2c(c1)Cc1cc([N+](=O)[O-])ccc1-2	17.5*	0.7	-8.0	-9.1	-2.4	-10.2
O=C(CSc1ccccc1)NC1CCCCN(Cc2ccc(Cl)cc2)C1=O (stereo not given)	-1.1	/	/	1.9	/	/
COc1ccccc1CCC(=O)Nc1ncc(C)s1	15.5*	-1.6	-16.4	2.7	-1.3	-4.7
CC(=O)N1N=C(c2ccncc2)OC12CCCCCC2	15.7*	0.1	-8.6	5.8	10.3	6.9
O=c1oc2ccccc2cc1C1=Nn2c(nnc2-c2cccnc2)SC1	15.4*	12.6	10.8	-0.7	8.8	3.0
CCc1ccc(S(=O)(=O)/N=C2\C=C(Nc3cccc(C(=O)O)c3)C(=O)c3ccccc32)cc1	1.2	-4.0	33.1	-0.9	/	/
CCC(CC)C(=O)Nc1cccc(C(=O)Nc2ccc(S(=O)(=O)Nc3ccc(C)cc3)cc2)c1	18.7*	0.1	-11.4	-2.8	-1.6	-7.7
Cc1cc(Sc2nc(NC(C)(C)C)nc(N3CCOCC3)n2)nc(Cl)n1	16.9*	-1.7	-25.6	-0.5	5.2	-0.7
CN(C(=O)c1ccccc1Cl)c1ccccc1	15.4*	0.1	-5.3	-5.0	-0.6	-2.0
SMILES	Tn6 DDE FP	CRFR2-BP ag	CRFBP-R2 block	Tn7 DDE FP	DDE Tn6 FP ctr	Tn6 DDE conf
COC(=O)[C@]12C[C@H](CC(=O)NCc3cccc(C(F)(F)F)c3)C(=O)N(CCc3ccc(OC)c(OC)c3)C1=C[C@H](C1CCCC1)O[C@@H]2C	-10.1	/	/	-4.4	/	/
NS(=O)(=O)c1ccc(NC(=S)NCCc2ccccc2)cc1	-0.9	-1.0	-8.1	-4.1	/	/
CC(C)CN1C(=O)C[C@@]2(C(=O)N(C)c3ccc(NS(=O)(=O)c4ccc(F)cc4)cc32)C1c1ccccc1 (stereo not given in full)	4.7	/	/	8.3	/	/
COc1ccc(C2C=C(c3ccccc3)Nc3nnnn32)cc1 (stereo not given)	2.5	0.4	-21.0	-0.2	/	/
COc1ccc(-c2nnc3sc(-c4ccco4)nn23)cc1OC	15.3*	-0.2	4.2	3.5	7.9	-6.0
CCN=C1NC(c2ccccc2C(F)(F)F)C(C(=O)OC)=C(C)N1Cc1ccc(C(F)(F)F)cc1 (stereo not given)	7.8	/	/	5.3	/	/
c1ccc(Nc2ccccc2Nc2ccccn2)nc1	16.1*	1.2	-2.2	9.8	-3.2	-4.9
CNc1nc(Cl)c(SC)c(NCc2cccc(OC)c2)n1	17.4*	-0.3	1.7	-4.1	3.7	3.7
Cc1ccc(S(=O)(=O)n2ccc(-c3c(-c4ccccc4)noc3C)n2)cc1	3.5	/	/	1.0	/	/
CCN(CC(=O)NC1CCCC1)S(=O)(=O)c1ccc(Br)cc1	16.5*	-3.8	-21.9	-2.6	4.8	-2.3
CCC(C)NC(=O)c1csc2c1CCCCC2 (stereo not given)	18.7*	-0.7	10.5	3.5	0.8	2.2
Cc1cc2cc(CNS(=O)(=O)c3ccccc3)ccc2n1C	59.8*	-4.6	-38.3	7.7	2.4	5.2
COc1cccc(NC(=O)c2cc3ccccc3cc2OC)c1	15.3*	0.0	10.7	-1.6	6.1	-3.0
CCc1cc(=O)oc2c3c(cc(OCC(=O)NCCCn4ccnc4)c12)OC(C)(C)CC3	15.3*	0.3	2.2	2.9	-1.2	-2.3
CCC(=O)Nc1nnc(Sc2ccc(N(C)C)cc2)s1	1.4	0.8	-26.4	1.2	/	/
CN(Cc1ccccc1)C(=O)OCc1cn(Cc2ccc(F)cc2F)nn1	17.4*	/	/	1.6	6.1	5.4
COc1ccccc1NS(=O)(=O)c1cccc(C(=O)N2CCN(C(=O)c3ccco3)CC2)c1	16.5*	0.8	3.1	5.5	0.1	1.2
O=C(c1ccc2snnc2c1)N1CCN(c2ccccc2)CC1	1.2	-2.5	-1.8	2.8	/	/
CSc1ncccc1C(=O)OCC(=O)c1ccccc1	-2.3	-1.5	33.4	2.8	/	/
Cc1cc(NC(=O)CSc2nnc(-c3ccoc3C)n2N)no1	-9.6	6.3	30.3	0.4	/	/
CC12CCC(C(=O)NCC3CCCO3)(OC1=O)C2(C)C (stereo not given)	15.9*	4.9	-32.7	1.6	4.4	3.4
